RGS4 inh: human RGS4 inhibition; AID 463165; B-score at 10 µM; HEK293 M3R/RGS4 inducible, Fluo-4 calcium flux; stronger effect = higher value; triggered by carbachol at its EC20; 310,000 tested, 0.45% active;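 active = B-score, a plate-corrected calcium signal, over three deviations above library mean, with baseline fluorescence within five deviations of library mean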;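 note: RGS4 expression induced by doxycycline in cells with stable M3 receptor; B-score is computed from the integrated fluorescence ratio over baseline after carbachol; higher B-score means a larger calcium signal and so more RGS4 inhibition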
Target sequence (P49798 whole entry, looked up): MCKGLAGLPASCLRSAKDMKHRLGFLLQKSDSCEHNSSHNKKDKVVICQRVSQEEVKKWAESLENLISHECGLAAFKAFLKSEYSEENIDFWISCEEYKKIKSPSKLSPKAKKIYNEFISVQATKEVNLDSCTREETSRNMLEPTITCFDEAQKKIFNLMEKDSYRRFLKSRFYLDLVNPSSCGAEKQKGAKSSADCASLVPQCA
Lipid droplet: modulators of hepatic lipid droplet formation; AML12 mouse hepatocytes, oleate lipid droplets, BODIPY imaging; inhibition, % at 6.5 µM; 240,000 tested, 0.4% active; AID 1656;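 active = lipid droplet intensity inhibited by at least 50%, with more than 500 cells counted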
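Material: mouse AML12 hepatocyte cell line, fixed after treatment; Timing: compound with oleate, overnight; Technique: high-content imaging of BODIPY-stained droplets and DAPI nuclei; Probe or stimulus: oleate, 100 µM final; Dosing: compound at 6.5 µM only.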
MrgX1 PAM: allosterically activates human MrgX1 receptor signaling | Q96LB2 | MrgX1-HEK293, Fluo-4 calcium flux, FDSS; stronger effect = higher value | B-score at 10 µM | 310,000 tested, 0.63% active | AID 588675;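 active = plate-corrected calcium response at least 3 library SD above typical, normal starting fluorescence, not activating the receptor alone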;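 note: compound read alongside a low EC10 to EC30 dose of BAM8-22 agonist; peak minus trough fluorescence over baseline measured at the second addition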
Target sequence (Q96LB2 whole entry, looked up): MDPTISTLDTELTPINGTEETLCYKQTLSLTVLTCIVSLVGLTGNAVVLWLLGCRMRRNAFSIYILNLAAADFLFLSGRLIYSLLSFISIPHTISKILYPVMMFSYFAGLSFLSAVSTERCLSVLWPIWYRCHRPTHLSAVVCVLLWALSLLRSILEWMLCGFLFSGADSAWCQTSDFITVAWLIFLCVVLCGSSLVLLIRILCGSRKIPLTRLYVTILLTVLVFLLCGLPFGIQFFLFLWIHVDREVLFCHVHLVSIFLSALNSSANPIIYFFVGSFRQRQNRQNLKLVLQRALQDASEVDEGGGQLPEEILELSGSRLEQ
MrgX1 antagonist: human MrgX1 receptor antagonism, primary screen. Q96LB2. AID 588676. B-score at 10 µM. 310,000 tested, 1.3% active. MRGX1-HEK293 calcium flux, Fluo-4, BAM8-22 antagonism; stronger effect = lower value;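 active = calcium-response B-score plate-corrected more than 3 library SD below zero, starting fluorescence within 5 deviations, no agonist response on first addition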;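 note: peak minus trough fluorescence over baseline after final BAM8-22 challenge near maximal dose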
RGS4 act: potentiators or activators of RGS4; 310,000 tested, 0.92% active; HEK293 M3R/inducible RGS4, carbachol calcium flux Fluo4; stronger effect = lower value; B-score at 10 µM;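 active = B-score of the integrated calcium signal more than 4 SD below the library mean, with starting fluorescence not abnormally high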;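 note: negative B-score means reduced calcium response which marks RGS4 activation or potentiation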
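Assay system: Inducible-RGS4 HEK293 cells carrying M3 receptor | Schedule: Compound preincubation 20 min at room temperature before agonist | Signal: Kinetic calcium fluorescence imaging with Fluo4-AM dye, 2 µM | Read-out basis: B score from integrated fluorescence ratio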
MrgX1 ag: activates human MrgX1 receptor signaling. MrgX1-HEK293 cells, Fluo-4 calcium fluorescence, agonist mode; stronger effect = higher value. 310,000 tested, 0.44% active. Q96LB2. B-score at 10 µM;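 active = calcium response B-score plate-corrected fluorescence ratio at least 3 library SD, with starting fluorescence B-score inside 5 SD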
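times = overnight plating, then 30 min 37 °C plus 30 min room-temperature dye loading | assay system = stable human MrgX1 HEK293 cell line | input = fifteen thousand cells per well | signal = kinetic calcium dye fluorescence, Fluo-4 NW | dosing = compound delivered in addition one of three | read-out = B-scored fluorescence response ratio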
* hit, by the source's call; i = inactive; . = no result shown. Sampled rows, rich in hits. Any-hit rate of the full collection: about 3.8%.

SMILES	RGS4 inh	Lipid droplet	MrgX1 PAM	MrgX1 antagonist	RGS4 act	MrgX1 ag
Cc1cccc2c1N(CCCOc1ccc(C(C)(C)C)cc1)C(=O)C2=O	i	.	i	i	i	i
CCC1(CC)Cc2ccccc2C(C2=C(O)CC(C)(C)CC2=O)=N1	i	.	i	-4.8*	i	i
COc1cc(NC(=O)CSc2nnnn2C2CCCC2)cc(OC)c1	i	-13	i	i	i	i
Cc1cc(C)cc(N=Cc2[nH]c3ccc(Br)c(Cl)c3c2O)c1	i	-1	i	i	i	39*
NC(N)=N/N=C/c1ccc(OS(=O)(=O)c2ccccc2)cc1	i	-1	i	i	-8.4*	30*
CCOC(=O)C(C)Sc1nc(=O)n2cc(C)ccc2n1 (configuration not stated)	i	-2	i	i	i	i
Cc1ccc(-n2nc3c(=O)n(CCCC(=O)NC4CCC(C)CC4)nc(C)c3c2C)cc1 (configuration not stated)	i	14	i	i	i	i
COc1ccc(C(C)NC(=O)c2ccc([N+](=O)[O-])cc2)cc1OC (configuration not stated)	i	-1	i	-5.5*	i	i
COc1ccc(S(=O)(=O)CC(=O)c2cc3cccc(C)c3oc2=O)cc1	i	6	i	i	i	42*
CCCOc1ccc(/C=C2/C(=O)ON=C2C)cc1OCC	i	6	i	i	i	i
COc1ccc(-c2cc(-c3ccccc3)nc(Cl)n2)cc1OC	i	-3	i	i	-7*	i
CCCCn1nc(NC(=O)CC)c2cc3cc(OC)ccc3nc21	i	-16	i	i	i	i
COc1ccc(CN(C(=O)c2cccs2)c2ccccc2C(=O)O)cc1	i	-6	i	i	i	i
Cc1cccc(NC(=O)c2ccccc2OCC(=O)N2CCCC2)c1C	i	2	i	i	i	i
Cc1nc(N2CCN(c3ccccn3)CC2)c2c(C)c(C(=O)Nc3ccc(F)cc3Cl)sc2n1	i	-54	i	i	-7.4*	i
CCn1c2ccc(C)cc2c2nnc(NN)nc21	i	1	i	i	i	29*
O/N=C/c1nc2cc(Cl)ccc2o1	i	6	9.4*	i	i	i
COc1ccccc1N(CC(=O)NCCSCc1ccc(C)cc1)S(=O)(=O)c1ccccc1	i	-38	i	i	-10*	i
COc1cc(Cl)c(S(=O)(=O)N2CCCC2)cc1Cl	i	-4	i	i	i	i
C/C(=N/NC(=O)c1ccccc1O)c1ccc(N2C(=O)C3CCCCC3C2=O)cc1 (configuration not stated)	i	.	i	-8*	i	i
CCOc1ccccc1N(CC(=O)N1CCC(C)CC1)S(=O)(=O)c1ccc(C)cc1	i	-18	i	i	i	i
Cc1ccc(C(=O)COC(=O)C2CC3CCCC(C2)C3=O)cc1[N+](=O)[O-] (configuration not stated)	i	.	i	-5.6*	i	i
CC1(C)CC(=O)C2=C(C1)OC1=C(C(=O)CC(C)(C)C1)C2c1ccc(O)cc1O	i	.	i	i	i	36*
Cc1ccccc1CSCc1ccc(C(=O)NCCCN2CCOCC2)o1	i	-2	i	i	i	i
CCOC(=O)[C@@H]1[C@H]2COc3ccc(Br)cc3[C@@H]2N2C(=O)N(c3ccc(OC)cc3)C(=O)[C@]12C	i	8	i	i	i	i
SMILES	RGS4 inh	Lipid droplet	MrgX1 PAM	MrgX1 antagonist	RGS4 act	MrgX1 ag
Cc1cc(N/N=C/c2c(O)ccc3ccccc23)nc(-c2ccccc2O)n1	i	21	i	i	-8*	i
CCOc1cc(/C=C2\SC(=S)N(NS(=O)(=O)c3ccc(C)cc3)C2=O)ccc1O	i	.	i	i	i	52*
CC(C)c1ccc2nc3sc(C(=O)N4CCc5ccccc5C4)c(N)c3cc2c1	i	.	i	-5.8*	i	i
COc1cccc(CSc2nnc(-c3ccco3)n2C)c1	i	.	i	i	i	i
Cc1ccc(C(=O)N2CC(C)OC(C)C2)cc1[N+](=O)[O-] (configuration not stated)	i	-6	i	-5*	i	i
CCC1=NN(C(=O)c2ccc(Br)cc2)C(O)(c2ccccc2)C1 (configuration not stated)	i	7	i	i	i	30*
N/C(=N/O)c1nc(N2CCCCC2)nc(N2CCCCC2)n1	i	8	i	i	i	i
COc1ccc(CN=Cc2[nH]c3ccc(Br)c(Cl)c3c2O)cc1	i	-3	i	i	i	37*
Cc1cc(C)nc(SCC(=O)c2ccc([N+](=O)[O-])cc2)n1	i	-5	i	-6.1*	i	i
O=[N+]([O-])c1ccc(S(=O)(=O)Nc2ccc(-c3ccc(N4CCCC4)nn3)cc2)cc1	i	.	6.7*	i	i	i
COc1ccc(C(=O)N/C(=C\c2ccccc2)C(=O)Nc2ccc(C(=O)NCC(=O)O)cc2)cc1	i	9	i	i	i	i
CC(COc1ccccc1Cc1ccccc1)N1CCCCC1 (configuration not stated)	i	.	i	i	-7.4*	i
COc1ccccc1NS(=O)(=O)c1cccc(-n2c(O)c(C=Nc3ccccc3C(=O)O)c3ccccc3c2=O)c1	i	52*	i	i	i	i
O=C(Nc1csc(Cc2c(Cl)cccc2Cl)n1)NN1CCOCC1	i	5	i	i	i	i
CNC(=O)c1cc(S(=O)(=O)N(C)C)ccc1Cl	i	-1	i	i	i	i
CC1(C)Oc2ccc3ccc(=O)oc3c2/C(=C/NC2CCCCC2)C1=O	i	5	i	i	-7*	i
C=C(C)COc1ccc(-c2[nH]ncc2-c2ccc(OC)cc2)c(O)c1	i	6	i	i	i	i
CCC(NS(=O)(=O)c1ccc(OC)cc1)C(=O)NCCc1ccccc1 (configuration not stated)	i	-2	i	i	i	i
COC(=O)/C(C#N)=C1/C=Cc2ccccc2N1	i	2	i	i	i	i
CC(=O)C1=C(C)Nc2ncnn2C1c1ccc(Br)cc1 (configuration not stated)	i	.	i	i	i	i
